High-throughput results: PubChem, several laboratories
Yeast superoxide – caloric restriction mimetics inhibiting age-related superoxide in yeast. superoxide response (% of plate mean), % at 10 µM. S. cerevisiae aged cells, superoxide DHE fluorescence; active compounds read low. hit rate 0.18% among 330,000;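 active means superoxide response under a set limit, about three screen SD below normal, cut at about 65% in these data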;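 further: yeast aged for seven days with compound at 30 °C before DHE staining; 100% = average MFI of all compound-treated wells on the plate with controls excluded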
TRPC4 act – activators of mouse TRPC4 channel; HEK293 TRPC4beta/mu-opioid, Fluo4 calcium fluorescence; active compounds read high; hit rate 0.49% among 310,000; Q9QUQ5; B-score at 10 µM;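 active means B-score above 5 SD of library B-scores, and initial fluorescence ratio not above library mean plus 5 SD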;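 further: positive B-score marks a calcium rise read as TRPC4 activation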
Target sequence (Q9QUQ5 whole entry, looked up): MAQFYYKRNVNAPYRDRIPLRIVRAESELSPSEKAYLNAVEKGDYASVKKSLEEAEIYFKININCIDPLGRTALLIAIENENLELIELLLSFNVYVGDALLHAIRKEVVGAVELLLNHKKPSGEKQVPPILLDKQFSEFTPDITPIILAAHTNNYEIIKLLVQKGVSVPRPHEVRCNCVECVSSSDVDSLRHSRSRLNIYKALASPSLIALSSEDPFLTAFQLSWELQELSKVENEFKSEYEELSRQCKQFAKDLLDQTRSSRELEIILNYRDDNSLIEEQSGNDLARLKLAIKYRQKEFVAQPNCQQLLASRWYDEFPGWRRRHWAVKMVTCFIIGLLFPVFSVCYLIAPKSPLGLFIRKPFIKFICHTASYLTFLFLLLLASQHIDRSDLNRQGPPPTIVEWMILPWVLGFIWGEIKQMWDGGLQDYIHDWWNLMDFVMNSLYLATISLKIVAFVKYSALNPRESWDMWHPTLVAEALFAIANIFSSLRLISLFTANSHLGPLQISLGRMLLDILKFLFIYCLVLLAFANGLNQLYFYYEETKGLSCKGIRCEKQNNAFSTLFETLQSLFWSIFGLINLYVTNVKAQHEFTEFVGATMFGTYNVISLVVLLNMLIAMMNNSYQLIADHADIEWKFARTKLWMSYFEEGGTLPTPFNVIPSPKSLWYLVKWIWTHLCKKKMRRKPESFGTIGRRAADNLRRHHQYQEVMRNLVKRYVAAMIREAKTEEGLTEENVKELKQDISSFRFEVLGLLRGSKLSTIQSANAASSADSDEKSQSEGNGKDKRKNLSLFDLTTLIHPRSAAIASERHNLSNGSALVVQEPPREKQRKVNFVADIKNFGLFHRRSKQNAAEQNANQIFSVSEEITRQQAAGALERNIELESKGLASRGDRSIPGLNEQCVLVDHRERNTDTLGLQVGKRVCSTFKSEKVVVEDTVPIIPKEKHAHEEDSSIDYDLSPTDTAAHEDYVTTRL
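Technique: kinetic Fluo4 calcium fluorescence; Test system: TRPC4beta and mu-opioid receptor HEK293 stable cells; Measure: B-scored integrated calcium fluorescence ratio; Benchmarks: low control buffer alone, high control maximal DAMGO; Schedule: 45 min room-temperature Fluo4 loading, 110 s read.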
TRPC6 activator – activates the mouse TRPC6 cation channel; Q61143; HEK293-TRPC6 membrane potential dye fluorescence; active compounds read high; B-score at 10 µM; hit rate 0.13% among 310,000; AID 2550;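 active means B-score of the integrated fluorescence ratio above library mean plus 3 SD, and starting fluorescence ratio within library mean plus 5 SD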;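 further: higher score means more depolarization so channel activation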
TRPC6 inhibitor – blocks the mouse TRPC6 cation channel | Q61143 | HEK293-TRPC6, membrane potential dye, ACh-evoked depolarization; active compounds read low | B-score at 10 µM | hit rate 1.1% among 310,000 | AID 2553;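 active means B-score under library mean minus 3 SD, initial fluorescence not abnormally high, positive integrated signal ratio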;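 further: B-score derived from integrated fluorescence ratio over the kinetic read; more negative B-score means stronger inhibition of depolarization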
TRPC4 PAM – TRPC4 (mouse) allosteric potentiation | B-score at 10 µM | hit rate 0.42% among 310,000 | HEK293 TRPC4beta/mu-opioid, DAMGO EC20, Fluo-4 Ca2+ flux; active compounds read high | Q9QUQ5;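 active means B-score of calcium response area above 5 SD of library B-scores, with initial fluorescence ratio within 5 SD of library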;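 further: B-score of integrated fluorescence ratio over time as area under calcium response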
TRPC4 block – blocks the mouse TRPC4 cation channel; Q9QUQ5; HEK293 TRPC4beta/mu-opioid, DAMGO-evoked Fluo4 calcium flux; active compounds read low; B-score at 10 µM; hit rate 0.39% among 300,000; AID 2247;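 active means B-score over 3 SD under the library average, no early fluorescence shift, positive overall ratio signal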
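Assay system – HEK293 line stably carrying TRPC4beta and mu-opioid receptor · Doses – single dose · Detection – Fluo4 calcium-dye fluorescence, kinetic read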
TRPC4 spec 2 – second selectivity test of TRPC6 inhibitors: effect on mouse TRPC4 | shares compounds with TRPC6 inhibitor | HEK293 TRPC4/MOR, membrane potential dye fluorescence; channel activated by saturating DAMGO dose | inhibition, % at 10 µM | hit rate 42% among 920 | AID 2776;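 active means compounds whose fluorescence signal differed from control wells by over 3 SD, either direction, in both duplicate plates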
TRPC4 spec – selectivity of TRPC6 inhibitors: effect on mouse TRPC4. HEK293 TRPC4/mu-opioid, membrane potential fluorescence. hit rate 61% among 920. shares compounds with TRPC6 inhibitor. activity change, negative = inhibition, % at 10 µM;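 active means rise or fall in signal beyond 3 SD of buffer-only wells in both replicate plates, either sign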;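 further: integrated kinetic ratio of fluorescence range over baseline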
HEK293 MPD ctr 2-1 – second check of TRPC6 inhibitor effects in parental HEK293 cells | shares compounds with TRPC6 inhibitor | signal change vs control, % at 10 µM | parental HEK293 membrane potential dye fluorescence; maximal acetylcholine challenge after compound addition | hit rate 31% among 920;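 active means membrane potential signal moving either way by over 3 SD of the maximum-effect control, in both duplicate plates, meaning non-specific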
HEK293 MPD ctr-1 – checks TRPC6 inhibitor effects in parental HEK293 cells | hit rate 60% among 920 | membrane potential signal change, % at 10 µM | shares compounds with TRPC6 inhibitor | AID 2780 | parental HEK293 membrane potential dye fluorescence;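 active means membrane potential signal shifting up or down by more than 3 SD of buffer-only wells, on both duplicate plates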
HEK293 MPD ctr-2 – counter-screen for TRPC6 modulators: effect in parental HEK293 cells | shares compounds with TRPC6 inhibitor | membrane potential dye fluorescence | membrane potential signal change, % at 10 µM | hit rate 51% among 2,400;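 active means membrane potential signal moves up or down beyond 5 SD from buffer-only wells, on both duplicate plates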
HEK293 MPD ctr 2-2 – second check of TRPC6 modulator effects in parental HEK293 cells; inhibition, % at 10 µM; shares compounds with TRPC6 inhibitor; membrane potential dye fluorescence; after compound, maximal acetylcholine stimulation; hit rate 14% among 2,400;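 active means membrane potential signal drops by more than 5 SD from the mean control signal, in both duplicate plates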;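 further: plate controls were acetylcholine ECmax control wells for no effect and buffer only wells for full effect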
TRPC4 ctr mod – tests whether TRPC6 modulators also affect mouse TRPC4; shares compounds with TRPC6 inhibitor; HEK293 TRPC4/mu-opioid, membrane potential fluorescence; percent change from control (negative = decrease, positive = increase), % at 10 µM; hit rate 69% among 2,400; AID 488927;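 active means membrane potential signal moved up or down beyond 5 SD of buffer control wells, in both duplicate plates, actives on both sides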;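 further: plate controls were assay buffer wells for no effect and DAMGO maximal-effect wells for full effect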
TRPC4/MOR inh 2 – second check of whether TRPC6 modulators also affect mouse TRPC4; AID 488928; inhibition, % at 10 µM; shares compounds with TRPC6 inhibitor; hit rate 55% among 2,400; HEK293 TRPC4/mu-opioid, membrane potential dye fluorescence; stimulated with maximal-effect DAMGO;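 active means drop in membrane potential signal beyond 5 SD of the control wells in both duplicate plates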;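 further: TRPC4 counter screen for TRPC6 hits run under conditions tuned for TRPC6 not TRPC4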
TRPC6 block conf – mouse TRPC6 inhibitor confirmation; shares compounds with TRPC6 inhibitor; HEK293-TRPC6, membrane potential dye, ACh-evoked depolarization; inhibition, % at 10 µM; hit rate 43% among 3,300; AID 488960;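 active means fluorescence ratio falls more than 5 SD below the full-stimulation control mean, in both duplicate runs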;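 further: integrated fluorescence ratio of peak minus minimum over baseline after agonist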
TRPC6 act conf – mouse TRPC6 activator confirmation; AID 488961; activation, % at 10 µM; hit rate 11% among 2,800; HEK293-TRPC6 membrane potential dye fluorescence, FDSS; shares compounds with TRPC6 inhibitor;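 active means ratio signal rise beyond 5 SD above unstimulated control wells' mean, seen in both duplicate runs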;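 further: plate controls were buffer EC0 wells for no effect and acetylcholine ECmax response for full effect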
The depositor's hits bear a star; i = inactive; . = no result shown; + = active, no number. This is a sample that favours compounds with a hit; in the whole collection about 2.3% have one here.

SMILES | Yeast superoxide | TRPC4 act | TRPC6 activator | TRPC6 inhibitor | TRPC4 PAM | TRPC4 block | HEK293 MPD ctr-2 | HEK293 MPD ctr 2-2 | TRPC4 ctr mod | TRPC4/MOR inh 2 | TRPC6 block conf | TRPC6 act conf | others
Cc1ccc(C(=O)N2CCN(S(=O)(=O)c3ccc(C)cc3)CC2)cc1 | 95 | i | i | -5.1* | i | i | i | i | i | i | 79%* | .
CN(C)c1ccc(/C=C/C(=O)c2cccnc2)cc1 | 103 | i | 133* | i | i | i | + | + | 470%* | 160%* | . | 864%*
CC(C)NC(=O)c1cnc(Sc2ncc(C(F)(F)F)cc2Cl)n1C | 103 | i | i | -5.7* | i | i | i | i | i | i | i | i
Cc1ccc(-c2cn(-c3ccc(SC(F)F)cc3)c3[n+]2CCC3)cc1 | 84 | i | i | i | i | i | . | . | . | . | . | .
CN1CCN(C(=O)C2CCN(c3ncc(C(F)(F)F)cc3Cl)CC2)CC1 | 100 | i | i | -5.2* | i | i | i | i | i | i | i | i
CC(NC(=O)c1cccc(C(F)(F)F)c1)C(c1ccccc1)N1CCOCC1 (stereo not given) | 93 | i | i | i | i | i | . | . | . | . | . | .
CCNC(=S)NNc1ccccc1 | 98 | i | i | i | i | i | . | . | . | . | . | .
CC(=O)c1c(C)nc(-c2ccc(Cl)cc2)nc1NC(=O)C(C)C | 103 | i | i | -6* | i | i | i | 106%* | 18%* | i | 72%* | .
CCCCCNc1nc(N2CCCC2)c2c(c1C#N)CCN(C)C2 | 107 | i | i | -6.6* | i | i | . | . | . | . | 71%* | i | TRPC4 spec 2=41%*;TRPC4 spec=-22%*;HEK293 MPD ctr 2-1=i;HEK293 MPD ctr-1=-272%*
CCCCOc1ccc(CSC(=N)N)cc1Cl | 109 | i | i | -6.7* | i | i | . | . | . | . | i | i | TRPC4 spec 2=70%*;TRPC4 spec=i;HEK293 MPD ctr 2-1=266%*;HEK293 MPD ctr-1=2.0%*
O=c1c2ccccc2n(CC(O)CN2CCCCC2)c2ccccc12 (stereo not given) | 102 | i | i | -5.2* | i | i | -104%* | i | -16%* | 49%* | i | i
Cc1c(N)cccc1-c1nc2ccccc2[nH]1 | 107 | i | i | i | i | i | . | . | . | . | . | .
N=c1c2c(-c3ccccc3)c(-c3ccccc3)n(Cc3ccco3)c2ncn1CCO | 113 | i | i | -6.6* | i | i | 123%* | i | 16%* | 80%* | 43%* | .
CCOc1ccc2[nH]c(C)cc(=O)c2c1 | 76 | i | i | i | i | i | . | . | . | . | . | .
O=C(Cc1ccccc1)NC1CCN(Cc2ccccc2)CC1 | 110 | i | i | i | i | i | . | . | . | . | . | .
O=C(COC(=O)c1cccc([N+](=O)[O-])c1)NCc1cccs1 | 99 | i | i | i | i | . | . | . | . | . | . | .
COc1cccc(NC(=S)N2CCN(c3ccccn3)CC2)c1 | 89 | i | i | i | i | i | . | . | . | . | . | .
O=C(COc1cc2oc(=O)c3c(c2cc1Cl)CCC3)NCCN1CCOCC1 | 83 | i | i | i | i | i | . | . | . | . | . | .
Cc1nc2ccc(NC(=O)c3ccc(Cl)c(S(=O)(=O)N(C)c4ccccc4)c3)cc2s1 | 105 | i | i | -5.1* | i | i | i | i | -26%* | i | i | i
CC(=O)/C(C(=N)N1CCN(C(c2ccccc2)c2ccccc2)CC1)=C(\C)O | 103 | i | i | -7* | i | i | . | . | . | . | i | i | TRPC4 spec 2=i;TRPC4 spec=i;HEK293 MPD ctr 2-1=i;HEK293 MPD ctr-1=i
COc1ccc(OC)c2sc(N(CCN(C)C)C(=O)c3cc(Cl)sc3Cl)nc12 | 96 | 102* | i | -5.5* | i | i | i | i | -42%* | 80%* | i | i
CCc1ccccc1OCC(=O)OCC(=O)N1CC(=O)Nc2ccccc21 | 91 | i | i | i | i | i | . | . | . | . | . | .
COC(=O)c1ccc(C23CC4(C2)[C@H](CN(Cc2ccc(-c5ccccc5)cc2)[C@@H]4c2ccccc2)C3c2ccc(Cl)nc2)cc1 (stereo not given in full) | 102 | i | i | i | i | i | . | . | . | . | . | .
COc1c(C)cc(C(=O)C2CCCN(C(=O)c3ccc4[nH]ccc4c3)C2)cc1C (stereo not given) | 96 | i | i | i | i | i | . | . | . | . | . | .
Cc1nc2cc(-c3ccc(Cl)cc3)nn2c(NCCN(C)C)c1C | 78 | i | i | -6* | i | i | -89%* | i | -21%* | 46%* | i | i
CCn1nc(NC(=O)c2ccncc2)c2cc3ccccc3nc21 | 85 | i | i | i | i | i | . | . | . | . | . | .
CCOc1ccc(OCC(=O)Nc2ccccc2C(F)(F)F)cc1 | 91 | i | i | i | i | i | . | . | . | . | . | .
